# Screening data from PubChem.
# MrgX1 PAM: human MrgX1 positive allosteric modulation, primary screen; AID 588675; actives 0.63% (n = 310,000); B-score at 10 µM; MrgX1-HEK293, Fluo-4 calcium flux, FDSS; active compounds read high;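 active = plate-corrected calcium response at least 3 library SD above typical, normal starting fluorescence, not activating the receptor alone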;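 note: compound read alongside a low EC10 to EC30 dose of BAM8-22 agonist; peak minus trough fluorescence over baseline measured at the second addition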
# Target sequence (Q96LB2 whole entry, looked up): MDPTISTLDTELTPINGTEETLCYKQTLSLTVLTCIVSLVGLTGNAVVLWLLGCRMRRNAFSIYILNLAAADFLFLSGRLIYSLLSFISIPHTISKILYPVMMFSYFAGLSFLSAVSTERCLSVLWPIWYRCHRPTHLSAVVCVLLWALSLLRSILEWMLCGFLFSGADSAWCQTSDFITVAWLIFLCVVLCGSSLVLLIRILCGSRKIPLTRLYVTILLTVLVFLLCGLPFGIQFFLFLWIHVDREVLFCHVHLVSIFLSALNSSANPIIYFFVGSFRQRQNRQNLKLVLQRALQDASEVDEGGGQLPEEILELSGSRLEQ
# RGS4 block: human RGS4 inhibition; actives 0.45% (n = 310,000); HEK293 M3R/RGS4 inducible, Fluo-4 calcium flux; active compounds read high; triggered by carbachol at its EC20; B-score at 10 µM;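 active = B-score, a plate-corrected calcium signal, over three deviations above library mean, with baseline fluorescence within five deviations of library mean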;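 note: RGS4 expression induced by doxycycline in cells with stable M3 receptor; B-score is computed from the integrated fluorescence ratio over baseline after carbachol; higher B-score means a larger calcium signal and so more RGS4 inhibition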
# Target sequence (P49798 whole entry, looked up): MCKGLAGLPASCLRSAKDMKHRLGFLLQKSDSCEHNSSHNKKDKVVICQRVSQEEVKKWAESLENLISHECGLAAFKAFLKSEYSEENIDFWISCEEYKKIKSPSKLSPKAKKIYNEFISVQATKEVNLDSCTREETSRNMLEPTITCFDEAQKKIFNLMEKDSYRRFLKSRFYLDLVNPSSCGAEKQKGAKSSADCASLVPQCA
# MrgX1 antag: antagonists of human MrgX1 receptor. actives 1.3% (n = 310,000). AID 588676. B-score at 10 µM. MRGX1-HEK293 calcium flux, Fluo-4, BAM8-22 antagonism; active compounds read low;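 active = calcium-response B-score plate-corrected more than 3 library SD below zero, starting fluorescence within 5 deviations, no agonist response on first addition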;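 note: peak minus trough fluorescence over baseline after final BAM8-22 challenge near maximal dose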
# RGS4 act: potentiators or activators of RGS4; AID 463111; B-score at 10 µM; HEK293 M3R/inducible RGS4, carbachol calcium flux Fluo4; active compounds read low; actives 0.92% (n = 310,000);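 active = B-score of the integrated calcium signal more than 4 SD below the library mean, with starting fluorescence not abnormally high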;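 note: negative B-score means reduced calcium response which marks RGS4 activation or potentiation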
#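 Material: M3R-expressing HEK293 line, RGS4 induced by doxycycline | Schedule: Overnight RGS4 induction, 30 min dye load 37 °C, 20 min compound RT | Measured by: Fluo4 fluorescence kinetic imaging of calcium | Read-out: Integrated calcium ratio converted to B score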
# MrgX1 ag: agonists of human MrgX1 receptor | MrgX1-HEK293 cells, Fluo-4 calcium fluorescence, agonist mode; active compounds read high | actives 0.44% (n = 310,000) | AID 588627 | Q96LB2 | B-score at 10 µM;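 active = calcium response B-score plate-corrected fluorescence ratio at least 3 library SD, with starting fluorescence B-score inside 5 SD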
#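 Test system: Stable human MrgX1 HEK293 cell line | Schedule: Overnight plating before 1 h dye loading | Read-out basis: Baseline-normalised fluorescence change ratio, B-scored | Detection: Kinetic calcium dye fluorescence, Fluo-4 NW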
# MrgX1 ag confirm: human MrgX1 agonism, re-confirmation screen | MrgX1-HEK293, Fluo-4 calcium fluorescence, FDSS | shares compounds with MrgX1 ag | activation, % at 10 µM | AID 602412 | actives 78% (n = 600);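 active = calcium signal rise, corrected for plate position, at least 3 library SD high, with starting brightness within 5 such deviations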
# MrgX1 PAM conf: human MrgX1 positive allosteric modulation, re-confirmation. shares compounds with MrgX1 PAM. MrgX1-HEK293, Fluo-4 calcium fluorescence, FDSS. actives 13% (n = 1,200). activation (ratio percentage), % at 10 µM;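 active = ratio at least 3 SD above the weak peptide control, stable starting fluorescence, no direct agonism earlier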;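 note: compound followed by low BAM8-22 agonist challenge near EC20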
# HEK293 Ca flux: MrgX1 antagonist counter-screen hit in parental HEK293 cells. shares compounds with MrgX1 antag. Fluo-4 calcium fluorescence, FDSS. fluorescence ratio F(max-min)/F0 at 10 µM. actives 2% (n = 4,000);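 active = duplicate-averaged calcium fluorescence ratio at least three times the standard deviation of buffer wells, a nonspecific response in parental cells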
# HEK293 Ca counter: counter-screen for MrgX1 allosteric activators: effect in parental HEK293 cells; shares compounds with MrgX1 antag; actives 0.4% (n = 4,000); parental HEK293 calcium flux, Fluo-4 fluorescence ratio; active compounds read high; AID 624114; fluorescence ratio F(max-min)/F0 at 10 µM;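 active = calcium fluorescence ratio, averaged over duplicates, at least 3 SD of the buffer-well ratio, meaning a nonspecific response in receptor-free cells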;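 note: untransfected parental HEK293 lacking MrgX1 used as counterscreen for MrgX1 allosteric activators; fluorescence change taken during the second addition on a kinetic imager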
# HEK293 Ca cntr2: MrgX1 activator counter-screen hit in parental HEK293 cells | shares compounds with MrgX1 antag | Fluo-4 calcium fluorescence (FDSS); active compounds read high | fluorescence ratio F(max-min)/F0 at 10 µM | actives 8.7% (n = 4,000) | AID 624115;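 active = calcium fluorescence ratio at least three times the spread of buffer wells, meaning a non-specific response in parental cells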
# Numbers stand for hits; - = inactive; . = no result shown. An excerpt weighted towards active compounds, which were near 3.5% of everything screened.
SMILES,MrgX1 PAM,RGS4 block,MrgX1 antag,RGS4 act,MrgX1 ag,MrgX1 ag confirm,HEK293 Ca flux,HEK293 Ca counter,HEK293 Ca cntr2,others
COc1ccc(-c2cn[nH]c2-c2ccc(OCc3ccc([N+](=O)[O-])cc3)cc2O)cc1OC,-,-,-,-,-,.,.,.,.,
CC1Cc2ccccc2N1C(=O)CN1CCN(Cc2ccccc2)CC1 (stereo not given),-,-,-,-,-,.,.,.,.,
Cc1ccc(NS(=O)(=O)c2ccc(C(=O)N3CC(C)OC(C)C3)cc2)cc1 (stereo not given),-,-,-,-,29,151%,-,-,-,
COc1cccc(Nc2ncccc2C(=O)Nc2ccccc2)c1,7.6,-,-,-,-,.,-,-,-,MrgX1 PAM conf=-
Cc1ccc(C)c2nc3sc(C(=O)N4CCOCC4)c(N)c3cc12,-,-,-,-,31,284%,-,-,82,
COc1ccccc1NC(=O)NC1(C(=O)NCC2CCCO2)CCCCC1 (stereo not given),-,-,-,-,-,.,.,.,.,
CCOc1ccc(Br)cc1S(=O)(=O)Nc1ncn[nH]1,-,-,-,-,32,-,-,-,-,
CCN1CCN(C(=O)c2ccc(CS(=O)(=O)Cc3ccccc3C)o2)CC1,-,-,-,-,-,.,.,.,.,
COCC(=O)c1[nH]c2ccccc2c1C,-,-,-,-,41,196%,-,-,-,
NS(=O)(=O)c1ccc(NC(=O)CSc2ncccn2)cc1,15.9,-,-,-,-,.,-,-,-,MrgX1 PAM conf=-
CCn1cc(C(=O)NCC(OC)OC)c(=O)c2cc(S(=O)(=O)N(C)C3CCCCC3)ccc21,-,-,-,-,-,.,.,.,.,
CCCCN1CC[C@H]2C=CC[C@@H](C(=O)Nc3ccccc3)[C@H]2C1=O,-,-,-,-,-,.,.,.,.,
CNC(=O)[C@H]1O[C@@H](n2cnc3c(NCc4cccc(I)c4)ncnc32)[C@H](O)[C@@H]1O,10,.,-,.,-,.,-,-,-,MrgX1 PAM conf=-
COCCN1CC(C(=O)NCc2ncccc2C)CCC1=O (stereo not given),-,-,-,-,-,.,.,.,.,
O=C(NCCNc1ccc([N+](=O)[O-])cc1)c1cccs1,-,-,-,-,-,.,.,.,.,
O=C(c1ccccc1)n1c(=O)c(F)cn(COCCBr)c1=O,-,-,-,-,-,.,.,.,.,
Cc1ccc(NC(=O)COC(=O)C2C3CC4OC(=O)C2C4C3)cc1 (stereo not given),26,-,-,-,-,.,-,-,-,MrgX1 PAM conf=-
Cc1ccc(C(=O)NNC(=S)NC(=O)c2ccc(Cl)cc2Cl)cc1,-,-,-,-,131,585%,-,-,116,
O=C(O)c1ccc(N2N=C(c3ccccc3)CC2c2ccccc2)cc1 (stereo not given),-,-,-,-,-,.,.,.,.,
Cc1ccc(NC2=NC(c3ccccc3)n3c(nc(C)cc3=O)N2)c(C)c1 (stereo not given),122,-,-,-,-,.,-,-,-,MrgX1 PAM conf=-
COc1ccc([C@@H]2CC(=O)c3c(O)cc(O)cc3O2)cc1O,-,.,-,.,-,.,.,.,.,
CCOC(=O)c1c(CSC(=N)N)n(C)c2cc(Br)c(OC(C)=O)cc12,-,-,-,-,46,188%,-,-,-,
Cc1csc(NC(=O)c2cc(=O)[nH]c3ccc(S(=O)(=O)N4CCOCC4)cc23)n1,-,-,-,-,55,266%,-,-,-,
Nc1c(C(=O)Nc2nc3ccccc3s2)sc2nc(-c3cccs3)ccc12,-,-,-,-,28.7,157.1%,-,-,-,
COc1ccc(N(CC(=O)N2CCOCC2)S(C)(=O)=O)cc1OC,-,-,-,-,-,.,.,.,.,
